Reference: ChEMBL document CHEMBL4622886, “Leucinostatins from Ophiocordyceps spp. and Purpureocillium spp. Demonstrate Selective Antiproliferative Effects in Cells Representing the Luminal Androgen Receptor Subtype of Triple Negative Breast Cancer” (2020)
Active and inactive are the calls of the source. The rule behind the calls is not given here. Numbered stars: 1 amine (or outer) side, 2 acyl side, 3 side chain; on linkers, the order of the positions; unused ones are H or OH. Square brackets hold non-standard residues; d marks the D form. Peptide text beside a SMILES is read from it. * marks the point of attachment. X1 = CCC(=O)C[C@@H](O)C[C@@H](C)C[C@H](N[*:1])C(=O)[*:2]; Hexenoyl(2E,4S-Me) = CC[C@H](C)/C=C/C(=O)*; Leu(3R-OH) = CC(C)[C@@H](O)[C@H](N)C(=O)O; NH((S)CH(Me)CH2NMe2) = C[C@@H](CN(C)C)N*; Pro(4S-Me) = C[C@@H]1CN[C@H](C(=O)O)C1; NH((S)CH(CH3)CH2NHMe) = CNC[C@H](C)N*; Aib = CC(C)(N)C(=O)O; βAla = NCCC(=O)O

How the values were obtained:
MDA-MB-231 [1] = assay: Antiproliferative activity against human MDA-MB-231 cells up to 100 nM incubated for 48 hrs by sulforhodamine B assay; format: functional, cell-based
Outline: (§1)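 IMEM with 5% FBS and 0.3% gentamicin; cells used within 4 months of thaw. After seeding at set densities and adhering, cells got compound or DMSO vehicle for 48 h, then were fixed and SRB-stained, with A560 read. GI50 (50% proliferation inhibition vs vehicle) came from non-linear regression of concentration-response curves; three independent experiments, each in triplicate.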

HCC1937 [2] = assay: Antiproliferative activity against human HCC1937 cells at >1 uM incubated for 48 hrs by sulforhodamine B assay; format: functional, cell-based
Outline: (§2)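 Cells (RPMI-1640 with 5% FBS, 0.5% gentamicin; used within 4 months of thaw) were seeded at set densities, allowed to adhere, then treated 48 h with compound or DMSO vehicle. Cells were fixed and SRB-stained, with absorbance read at 560 nm. GI50 vs vehicle was taken by non-linear regression; three independent experiments, each in triplicate.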

BT-549 [3] = assay: Antiproliferative activity against human BT549 cells at >1 uM incubated for 48 hrs by sulforhodamine B assay; format: functional, cell-based; outline: as §2
SUM185PE [4] = assay: Antiproliferative activity against human SUM185PE cells incubated for 48 hrs by sulforhodamine B assay; format: functional; outline: as §1
HCC1806 [5] = assay: Antiproliferative activity against human HCC1806 cells at >1 uM incubated for 48 hrs by sulforhodamine B assay; format: functional, cell-based; outline: as §2
SUM185PE [6] = assay: Antiproliferative activity against human SUM185PE cells at 1 to 100 nM incubated for 48 hrs by sulforhodamine B assay; format: functional, cell-based; outline: as §1
MDA-MB-453 [7] = assay: Antiproliferative activity against human MDA-MB-453 cells incubated for 48 hrs by sulforhodamine B assay; format: functional; conditions: MDA-MB-453, 48 h; outline: as §1
MDA-MB-453 [8] = assay: Antiproliferative activity against human MDA-MB-453 cells at 1 to 100 nM incubated for 48 hrs by sulforhodamine B assay; format: functional, cell-based; outline: as §1
MDA-MB-453 [9] = assay: Antiproliferative activity against human MDA-MB-453 cells at > 1 uM incubated for 48 hrs by sulforhodamine B assay; format: functional, cell-based; outline: as §1
MDA-MB-231 [10] = assay: Antiproliferative activity against human MDA-MB-231 cells at > 1 uM incubated for 48 hrs by sulforhodamine B assay; format: functional, cell-based; outline: as §1
BT-549 [11] = assay: Antiproliferative activity against human BT549 cells up to 100 nM incubated for 48 hrs by sulforhodamine B assay; format: functional, cell-based; outline: as §2
HCC1806 [12] = assay: Antiproliferative activity against human HCC1806 cells up to 100 nM incubated for 48 hrs by sulforhodamine B assay; format: functional, cell-based; outline: as §2
HCC1937 [13] = assay: Antiproliferative activity against human HCC1937 cells up to 100 nM incubated for 48 hrs by sulforhodamine B assay; format: functional, cell-based; outline: as §2
MDA-MB-231 [14] = assay: Antiproliferative activity against human MDA-MB-231 cells incubated for 48 hrs by sulforhodamine B assay; format: functional; conditions: MDA-MB-231, 48 h; outline: as §1
mTORC1 (Homo sapiens) [15] = molecular target: T1, mTORC1 (Homo sapiens) (UniProt P42345+Q8N122+Q9BVC4); assay: Inhibition of mTORC1 signalling in human MDA-MB-231 cells assessed as reduction in 4E-BP1 phosphorylation at T37/46 residue at 100 nM measured after 2 hrs by immunoblot analysis; format: cell-based
T1 sequence (Q8N122 whole entry, looked up, other chains not shown): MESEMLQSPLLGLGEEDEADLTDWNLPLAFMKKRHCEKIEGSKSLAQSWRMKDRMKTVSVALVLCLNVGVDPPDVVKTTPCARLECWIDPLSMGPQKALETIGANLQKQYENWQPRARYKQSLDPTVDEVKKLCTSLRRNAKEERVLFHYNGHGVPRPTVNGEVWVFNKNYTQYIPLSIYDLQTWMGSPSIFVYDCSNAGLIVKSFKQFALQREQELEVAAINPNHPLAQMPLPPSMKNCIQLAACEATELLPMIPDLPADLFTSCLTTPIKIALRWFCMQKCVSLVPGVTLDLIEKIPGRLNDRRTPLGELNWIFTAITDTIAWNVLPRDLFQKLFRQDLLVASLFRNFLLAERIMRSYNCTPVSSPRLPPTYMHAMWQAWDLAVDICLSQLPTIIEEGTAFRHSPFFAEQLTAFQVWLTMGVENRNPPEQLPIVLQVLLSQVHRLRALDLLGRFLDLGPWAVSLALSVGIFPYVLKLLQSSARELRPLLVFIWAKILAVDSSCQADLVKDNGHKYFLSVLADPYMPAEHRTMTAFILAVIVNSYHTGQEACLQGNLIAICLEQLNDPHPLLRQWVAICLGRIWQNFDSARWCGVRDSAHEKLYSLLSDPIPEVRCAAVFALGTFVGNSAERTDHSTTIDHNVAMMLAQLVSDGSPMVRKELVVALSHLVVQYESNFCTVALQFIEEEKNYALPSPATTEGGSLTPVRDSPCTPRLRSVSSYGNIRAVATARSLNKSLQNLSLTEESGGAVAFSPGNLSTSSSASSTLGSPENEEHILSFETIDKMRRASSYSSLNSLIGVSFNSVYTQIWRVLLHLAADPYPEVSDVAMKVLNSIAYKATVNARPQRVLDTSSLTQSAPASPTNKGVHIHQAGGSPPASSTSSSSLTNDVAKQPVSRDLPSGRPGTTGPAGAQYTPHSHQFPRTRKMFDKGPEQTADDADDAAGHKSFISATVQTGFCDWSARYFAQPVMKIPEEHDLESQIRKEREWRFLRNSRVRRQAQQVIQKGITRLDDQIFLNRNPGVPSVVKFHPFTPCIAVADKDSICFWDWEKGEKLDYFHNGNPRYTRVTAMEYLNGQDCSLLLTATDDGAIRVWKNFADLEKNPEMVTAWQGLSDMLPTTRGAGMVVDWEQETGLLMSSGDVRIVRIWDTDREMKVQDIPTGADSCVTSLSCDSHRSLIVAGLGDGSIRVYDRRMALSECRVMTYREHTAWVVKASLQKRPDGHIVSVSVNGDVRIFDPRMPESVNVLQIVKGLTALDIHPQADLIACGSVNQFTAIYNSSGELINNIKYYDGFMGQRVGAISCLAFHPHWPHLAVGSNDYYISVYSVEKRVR
T1 sequence (Q9BVC4 whole entry, looked up, other chains not shown): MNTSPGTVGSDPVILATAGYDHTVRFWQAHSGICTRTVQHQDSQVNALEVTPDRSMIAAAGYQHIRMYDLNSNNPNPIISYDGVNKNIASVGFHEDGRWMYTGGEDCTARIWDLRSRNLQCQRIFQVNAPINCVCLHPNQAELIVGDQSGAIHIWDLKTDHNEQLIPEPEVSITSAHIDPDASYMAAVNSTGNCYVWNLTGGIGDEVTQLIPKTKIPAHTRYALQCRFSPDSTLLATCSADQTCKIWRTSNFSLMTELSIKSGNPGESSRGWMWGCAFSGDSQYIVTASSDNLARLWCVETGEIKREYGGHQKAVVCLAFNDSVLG
Outline: (§3)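 Cells were exposed to 100 nM compound or DMSO for 2, 6 or 18 h, then scraped and lysed with PMSF, Na3VO4 and protease inhibitors. Lysate (10 μg protein) ran on 10% Bis-Tris SDS-PAGE and went to PVDF. Blots were probed 1:1000 for phospho and total AKT (S473), S6K (T389), RPS6 (S235/236) and 4E-BP1 (T37/46), plus GAPDH. IRDye secondaries; infrared imaging; two independent experiments.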

mTORC1 (Homo sapiens) [16] = molecular target: T1, mTORC1 (Homo sapiens); assay: Inhibition of mTORC1 signalling in human MDA-MB-453 cells assessed as induction of AKT phosphorylation at S473 residue at 100 nM measured within 18 hrs by immunoblot analysis relative to control; format: cell-based; outline: as §3
mTORC1 (Homo sapiens) [17] = molecular target: T1, mTORC1 (Homo sapiens); assay: Inhibition of mTORC1 signalling in human MDA-MB-453 cells assessed as reduction in RPS6 phosphorylation at S235/236 residue at 100 nM measured at 2 hrs by immunoblot analysis; format: cell-based; outline: as §3
mTORC1 (Homo sapiens) [18] = molecular target: T1, mTORC1 (Homo sapiens); assay: Inhibition of mTORC1 signalling in human MDA-MB-231 cells assessed as reduction in ribosomal protein S6 kinase phosphorylation at T389 residue at 100 nM measured after 2 to 18 hrs by immunoblot analysis relative to control; format: cell-based; outline: as §3
mTORC1 (Homo sapiens) [19] = molecular target: T1, mTORC1 (Homo sapiens); assay: Inhibition of mTORC1 signalling in human MDA-MB-231 cells assessed as reduction in RPS6 phosphorylation at S235/236 residue at 100 nM measured after 2 to 18 hrs by immunoblot analysis relative to control; format: cell-based; outline: as §3
MDA-MB-453 [20] = assay: Antiproliferative activity against human MDA-MB-453 cells at 0.01 to 100 nM incubated for 48 hrs by sulforhodamine B assay; format: functional, cell-based; outline: as §1
mTORC1 (Homo sapiens) [21] = molecular target: T1, mTORC1 (Homo sapiens); assay: Inhibition of mTORC1 signalling in human MDA-MB-231 cells assessed as induction of AKT phosphorylation at S473 residue at 100 nM measured within 18 hrs by immunoblot analysis relative to control; format: cell-based; outline: as §3
SUM185PE [22] = assay: Antiproliferative activity against human SUM185PE cells at 0.01 to 100 nM incubated for 48 hrs by sulforhodamine B assay; format: functional, cell-based; outline: as §1
mTORC1 (Homo sapiens) [23] = molecular target: T1, mTORC1 (Homo sapiens); assay: Inhibition of mTORC1 signalling in human MDA-MB-453 cells assessed as reduction in RPS6 phosphorylation at S235/236 residue at 100 nM measured at 6 hrs by immunoblot analysis relative to control; format: cell-based; outline: as §3
mTORC1 (Homo sapiens) [24] = molecular target: T1, mTORC1 (Homo sapiens); assay: Inhibition of mTORC1 signalling in human MDA-MB-453 cells assessed as reduction in 4E-BP1 phosphorylation at T37/46 residue at 100 nM measured after 2 hrs by immunoblot analysis; format: cell-based; outline: as §3
mTORC1 (Homo sapiens) [25] = molecular target: T1, mTORC1 (Homo sapiens); assay: Inhibition of mTORC1 signalling in human MDA-MB-453 cells assessed as reduction in ribosomal protein S6 kinase phosphorylation at T389 residue at 100 nM measured within 2 hrs by immunoblot analysis relative to control; format: cell-based; outline: as §3

| Structure (SMILES) | Activity (MDA-MB-231 [1]) | Activity (HCC1937 [2]) | Activity (BT-549 [3]) | GI50 (SUM185PE [4]) [nM] | Activity (HCC1806 [5]) | Activity (SUM185PE [6]) | GI50 (MDA-MB-453 [7]) [nM] | Activity (MDA-MB-453 [8]) | Activity (MDA-MB-453 [9]) | Activity (MDA-MB-231 [10]) | Activity (BT-549 [11]) | Activity (HCC1806 [12]) | Activity (HCC1937 [13]) | GI50 (MDA-MB-231 [14]) [nM] | other results |
| --- | --- | --- | --- | --- | --- | --- | --- | --- | --- | --- | --- | --- | --- | --- | --- |
| CC[C@H](C)/C=C/C(=O)N1C[C@@H](C)C[C@H]1C(=O)N[C@@H](CC(C)C)C(=O)N[C@H](C(=O)NC(C)(C)C(=O)N[C@@H](CC(C)C)C(=O)N[C@@H](CC(C)C)C(=O)NC(C)(C)C(=O)NC(C)(C)C(=O)NCCC(=O)N[C@@H](C)CNC)[C@H](O)C(C)C ({Hexenoyl(2E,4S-Me)}-[Pro(4S-Me)]L[Leu(3R-OH)][Aib]LL[Aib][Aib][βAla]-{NH((S)CH(CH3)CH2NHMe)}) | inactive | Active | Active | 2 | Active | Active | 2.6 | Active | Active | Active | inactive | inactive | inactive | > 100 | – |
| CC[C@H](C)/C=C/C(=O)N1C[C@@H](C)C[C@H]1C(=O)N[C@@H](CC(C)C)C(=O)N[C@H](C(=O)NC(C)(C)C(=O)N[C@@H](CC(C)C)C(=O)N[C@@H](CC(C)C)C(=O)NC(C)(C)C(=O)NC(C)(C)C(=O)NCCC(=O)N[C@@H](C)CN(C)C)[C@H](O)C(C)C ({Hexenoyl(2E,4S-Me)}-[Pro(4S-Me)]L[Leu(3R-OH)][Aib]LL[Aib][Aib][βAla]-{NH((S)CH(Me)CH2NMe2)}) | inactive | Active | Active | 1.4 | Active | Active | 2.3 | Active | Active | Active | inactive | inactive | inactive | > 100 | – |
| CCC(=O)C[C@@H](O)C[C@@H](C)C[C@H](NC(=O)[C@@H]1C[C@H](C)CN1C(=O)/C=C/[C@@H](C)CC)C(=O)N[C@H](C(=O)NC(C)(C)C(=O)N[C@@H](CC(C)C)C(=O)N[C@@H](CC(C)C)C(=O)NC(C)(C)C(=O)NC(C)(C)C(=O)NCCC(=O)N[C@@H](C)CNC)[C@H](O)C(C)C ({Hexenoyl(2E,4S-Me)}-[Pro(4S-Me)][X1][Leu(3R-OH)][Aib]LL[Aib][Aib][βAla]-{NH((S)CH(CH3)CH2NHMe)}) | inactive | Active | Active | – | Active | Active | – | Active | Active | Active | inactive | inactive | inactive | – | inhibition (mTORC1 (Homo sapiens) [15]): inactive; inhibition (mTORC1 (Homo sapiens) [16]): Active; inhibition (mTORC1 (Homo sapiens) [17]): Active; inhibition (mTORC1 (Homo sapiens) [18]): inactive; inhibition (mTORC1 (Homo sapiens) [19]): inactive; inhibition (MDA-MB-453 [20]): Active; inhibition (mTORC1 (Homo sapiens) [21]): inactive; inhibition (SUM185PE [22]): Active; inhibition (mTORC1 (Homo sapiens) [23]): 100%; inhibition (mTORC1 (Homo sapiens) [24]): Active; inhibition (mTORC1 (Homo sapiens) [25]): 100% |
